# Results: ChEMBL document CHEMBL1124369, “Pyrido[3,4-e]-1,2,4-triazines and related heterocycles as potential antifungal agents” (1989)
# Key:
# [1] = test system: Aspergillus niger; assay: Antifungal activity against Aspergillus niger; assay type: functional
# Method in brief: (§1)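 Agar dilution MIC. Twofold serial drug dilutions in yeast nitrogen base medium with 1% dextrose, 0.15% asparagine and 1.5% agar. Agar surfaces inoculated using a Steers multiple inocula replicator, then incubated at 35 °C for 24-48 h. MIC was recorded as the lowest concentration inhibiting visible growth. Amphotericin B, miconazole and nystatin served as controls.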
# [2] = test system: Candida albicans; assay: Antifungal activity against Candida stellatoidea; assay type: functional; method in brief: as §1
# [3] = test system: Kluyveromyces marxianus; assay: Antifungal activity against Candida pseudotropicalis; assay type: functional; method in brief: as §1
# [4] = test system: Candida albicans; assay: Antifungal activity against Candida albicans; assay type: functional; method in brief: as §1
# [5] = test system: Diutina rugosa; assay: Antifungal activity against Candida rugosa; assay type: functional; method in brief: as §1
# [6] = test system: Candida tropicalis; assay: Antifungal activity against Candida tropicalis; assay type: functional; method in brief: as §1
# [7] = test system: Mucor fragilis; assay: Antifungal activity against Mucor fragilis; assay type: functional; method in brief: as §1
# [8] = test system: Aspergillus niger; assay: Antifungal activity against Aspergillus niger; Range is 32-64; assay type: functional; method in brief: as §1
# [9] = test system: Candida parapsilosis; assay: Antifungal activity against Candida parapsilosis; assay type: functional; conditions: Lodderomyces parapsilosis; method in brief: as §1
# [10] = test system: Trichophyton benhamiae; assay: Antifungal activity against Trichophyton mentagrophytes; assay type: functional, trychophyton mentagrophytes; method in brief: as §1
# [11] = test system: Trichophyton rubrum; assay: Antifungal activity against Trichophyton rubrum; assay type: functional; method in brief: as §1
# [12] = test system: Aspergillus niger; assay: Antifungal activity against Aspergillus niger; Range is 64-128; assay type: functional; method in brief: as §1
# [13] = test system: Trichophyton benhamiae; assay: Antifungal activity against Trichophyton mentagrophytes; Range is 64-128; assay type: functional, trychophyton mentagrophytes; method in brief: as §1
# [14] = test system: Trichophyton rubrum; assay: Antifungal activity against Trichophyton rubrum; Range is 64-128; assay type: functional
# [15] = test system: Aspergillus niger; assay: Antifungal activity against Aspergillus niger; Range is 16-32; assay type: functional; method in brief: as §1
# [16] = test system: Candida albicans; assay: Antifungal activity against Candida albicans; Range is 8-16; assay type: functional; method in brief: as §1
# [17] = test system: Trichophyton rubrum; assay: Antifungal activity against Trichophyton rubrum; Range is 4-8; assay type: functional; method in brief: as §1
# [18] = test system: Candida albicans; assay: Antifungal activity against Candida albicans; Range is 16-32; assay type: functional; method in brief: as §1
# [19] = test system: Kluyveromyces marxianus; assay: Antifungal activity against Candida pseudotropicalis; Range is 8-16; assay type: functional; method in brief: as §1
# [20] = test system: Candida albicans; assay: Antifungal activity against Candida albicans; Range is 64-128; assay type: functional; method in brief: as §1
# [21] = test system: Trichophyton benhamiae; assay: Antifungal activity against Trichophyton mentagrophytes; Range is 32-64; assay type: functional, trychophyton mentagrophytes; method in brief: as §1
# [22] = test system: Trichophyton rubrum; assay: Antifungal activity against Trichophyton rubrum; Range is 8-32; assay type: functional
# [23] = test system: Trichophyton rubrum; assay: Antifungal activity against Trichophyton rubrum; Range is 32-64; assay type: functional; method in brief: as §1
SMILES,MIC [1] [µg/mL],MIC [2] [µg/mL],MIC [3] [µg/mL],MIC [4] [µg/mL],MIC [5] [µg/mL],MIC [6] [µg/mL],MIC [7] [µg/mL],MIC [9] [µg/mL],MIC [10] [µg/mL],MIC [11] [µg/mL],also measured
CC(C)(C)c1ccc(-c2nnc3ccncc3n2)cc1,128,> 128,128,128,> 128,128,128,,,,
Cc1nnc2ncccc2n1,,,128,128,,128,,64,128,128,MIC [8]: 32 µg/mL
Cc1nnc2ccncc2n1,,32,8,,16,8,16,16,16,,MIC [15]: 16 µg/mL; MIC [16]: 8 µg/mL; MIC [17]: 4 µg/mL
CC1(C)N=Nc2ccncc2N1,128,,128,128,,128,,128,128,128,
c1cc2nnc(C3CC3)nc2cn1,32,64,16,16,64,32,16,,,,
CC1N=Nc2ncccc2N1 (centres undefined),,,64,64,,64,,64,,,MIC [8]: 32 µg/mL; MIC [21]: 32 µg/mL; MIC [22]: 8 µg/mL
CCCCCCCCCCCCCCCCCc1nnc2ccncc2n1,128,> 128,128,128,> 128,128,128,,,,
Cc1nc(C)c2nc(-c3ccc(F)cc3)nnc2c1NC(=O)c1ccccc1,128,,128,128,,128,,128,,,MIC [13]: 64 µg/mL; MIC [23]: 32 µg/mL

# The next lines start with results.
MIC [1] [µg/mL],MIC [2] [µg/mL],MIC [3] [µg/mL],MIC [4] [µg/mL],MIC [5] [µg/mL],MIC [6] [µg/mL],MIC [7] [µg/mL],MIC [9] [µg/mL],MIC [10] [µg/mL],MIC [11] [µg/mL],SMILES,also measured
,> 128,128,128,> 128,128,64,,32,16,Cc1nc(C)c2nc(-c3ccncc3)nnc2c1N,MIC [12]: 64 µg/mL
128,,128,128,,128,,128,,,CC1(C)N=Nc2c(cnc3ccccc23)N1,MIC [13]: 64 µg/mL; MIC [14]: 64 µg/mL
,,32,,,16,,16,8,2,Fc1ccc(-c2nnc3ccncc3n2)c(F)c1,MIC [15]: 16 µg/mL; MIC [18]: 16 µg/mL
,16,,,8,16,4,,,,c1ccc(OCc2nnc3ccncc3n2)cc1,MIC [15]: 16 µg/mL; MIC [16]: 8 µg/mL; MIC [19]: 8 µg/mL
,,128,,,128,,128,16,,C(=C\N1CCCCC1)/c1nnc2ccncc2n1,MIC [20]: 64 µg/mL; MIC [17]: 4 µg/mL; MIC [12]: 64 µg/mL
,64,32,64,64,64,64,,,,c1cnc(-c2nnc3ccncc3n2)cn1,MIC [8]: 32 µg/mL
128,> 128,128,128,> 128,128,64,,64,64,Cc1cc2nnc(-c3ccc(F)cc3)nc2c(C)n1,
128,128,64,,128,128,128,,,,COc1cc(-c2nnc3ccncc3n2)cc(OC)c1OC,MIC [20]: 64 µg/mL
128,,128,128,,128,,128,64,64,c1ccc2c3c(cnc2c1)NC1(CCCCC1)N=N3,
> 128,> 128,,> 128,> 128,> 128,128,> 128,128,128,Cc1nc(C)c2nc(-c3ccc(F)cc3)nnc2c1N,
,> 128,128,128,> 128,128,128,,,,c1ccc(-c2ccc(-c3nnc4ccncc4n3)cc2)cc1,MIC [12]: 64 µg/mL
,,32,64,,64,,32,32,32,c1cnc2nncnc2c1,MIC [15]: 16 µg/mL
